Experimental data taken from ChEMBL document CHEMBL5038590, “Discovery of G Protein-Biased Ligands against 5-HT7R” (J Med Chem, 2021).

Tests used:
[1] = molecular target: T1, 5-hydroxytryptamine receptor 7 (Homo sapiens, UniProt P34969); assay: Displacement of [3H] D-lysergic acid diethylamide from 5-HT7R (unknown origin) transfected in HEK293 cells incubated for 1.5 hrs by microbeta scintillation counter analysis; assay type: cell-based
[2] = molecular target: T1, 5-hydroxytryptamine receptor 7; assay: Agonist activity at 5-HT7R (unknown origin) transfected in HEK293 cells expressing tTA-dependent luciferase reporter and beta arrestin 2-TEV fusion gene assessed as beta arrestin recruitment incubated for 22 hrs by Tango assay; assay type: functional, cell-based
[3] = molecular target: T2, 5-hydroxytryptamine receptor 1A (Homo sapiens, UniProt P08908); assay: Binding affinity to 5-HT1AR (unknown origin)
T2 sequence (P08908 whole entry): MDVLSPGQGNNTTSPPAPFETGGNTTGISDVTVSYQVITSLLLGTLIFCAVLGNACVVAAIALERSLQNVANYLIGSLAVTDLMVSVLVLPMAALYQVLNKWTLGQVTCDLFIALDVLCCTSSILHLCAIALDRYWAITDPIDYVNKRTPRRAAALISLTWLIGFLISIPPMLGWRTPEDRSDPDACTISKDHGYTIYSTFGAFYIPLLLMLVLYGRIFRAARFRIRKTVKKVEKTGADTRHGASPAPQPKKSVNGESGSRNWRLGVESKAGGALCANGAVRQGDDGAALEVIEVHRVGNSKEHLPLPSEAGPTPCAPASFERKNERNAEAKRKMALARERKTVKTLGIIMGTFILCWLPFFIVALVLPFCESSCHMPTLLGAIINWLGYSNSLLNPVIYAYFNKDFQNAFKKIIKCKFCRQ
Method in brief: (§1)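 Run by the NIMH Psychoactive Drug Screening Program as competition radioligand binding on crude membranes of cells expressing the recombinant receptor. Eleven dilutions (0.05 nM–50 μM, prepared at 5× assay concentration) were made in 50 mM Tris-HCl, 10 mM MgCl₂, 1 mM EDTA, pH 7.4. Incubation was 1.5 h at rt in the dark, followed by GF/B filtration (0.3% PEI) and scintillation counting. IC₅₀ was converted to Ki; at least triplicate.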

[4] = molecular target: 5-hydroxytryptamine receptor 1B (Homo sapiens, UniProt P28222); assay: Binding affinity to 5-HT1BR (unknown origin); method in brief: as §1
[5] = molecular target: 5-hydroxytryptamine receptor 1D (Homo sapiens, UniProt P28221); assay: Binding affinity to 5-HT1DR (unknown origin); method in brief: as §1
[6] = molecular target: 5-hydroxytryptamine receptor 1E (Homo sapiens, UniProt P28566); assay: Binding affinity to 5-HT1ER (unknown origin); method in brief: as §1
[7] = molecular target: 5-hydroxytryptamine receptor 2A (Homo sapiens, UniProt P28223); assay: Binding affinity to 5-HT2AR (unknown origin); method in brief: as §1
[8] = molecular target: 5-hydroxytryptamine receptor 2B (Homo sapiens, UniProt P41595); assay: Binding affinity to 5-HT2BR (unknown origin); method in brief: as §1
[9] = molecular target: T3, 5-hydroxytryptamine receptor 2C (Homo sapiens, UniProt P28335); assay: Binding affinity to 5-HT2CR (unknown origin); method in brief: as §1
T3 sequence (P28335 whole entry): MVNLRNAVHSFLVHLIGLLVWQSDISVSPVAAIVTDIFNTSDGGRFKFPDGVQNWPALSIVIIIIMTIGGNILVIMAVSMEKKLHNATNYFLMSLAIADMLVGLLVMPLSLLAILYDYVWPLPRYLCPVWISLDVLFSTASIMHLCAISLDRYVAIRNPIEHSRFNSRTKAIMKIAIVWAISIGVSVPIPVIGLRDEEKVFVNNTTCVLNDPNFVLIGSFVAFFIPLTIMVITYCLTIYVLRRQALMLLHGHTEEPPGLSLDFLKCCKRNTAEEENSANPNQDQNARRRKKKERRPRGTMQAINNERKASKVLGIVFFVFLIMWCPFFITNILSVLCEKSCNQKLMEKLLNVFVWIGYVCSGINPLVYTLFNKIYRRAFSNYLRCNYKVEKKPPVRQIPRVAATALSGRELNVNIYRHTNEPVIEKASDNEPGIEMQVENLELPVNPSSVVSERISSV

[10] = molecular target: T4, 5-hydroxytryptamine receptor 3A (Homo sapiens, UniProt P46098); assay: Binding affinity to 5-HT3R (unknown origin); method in brief: as §1
T4 sequence (P46098 whole entry): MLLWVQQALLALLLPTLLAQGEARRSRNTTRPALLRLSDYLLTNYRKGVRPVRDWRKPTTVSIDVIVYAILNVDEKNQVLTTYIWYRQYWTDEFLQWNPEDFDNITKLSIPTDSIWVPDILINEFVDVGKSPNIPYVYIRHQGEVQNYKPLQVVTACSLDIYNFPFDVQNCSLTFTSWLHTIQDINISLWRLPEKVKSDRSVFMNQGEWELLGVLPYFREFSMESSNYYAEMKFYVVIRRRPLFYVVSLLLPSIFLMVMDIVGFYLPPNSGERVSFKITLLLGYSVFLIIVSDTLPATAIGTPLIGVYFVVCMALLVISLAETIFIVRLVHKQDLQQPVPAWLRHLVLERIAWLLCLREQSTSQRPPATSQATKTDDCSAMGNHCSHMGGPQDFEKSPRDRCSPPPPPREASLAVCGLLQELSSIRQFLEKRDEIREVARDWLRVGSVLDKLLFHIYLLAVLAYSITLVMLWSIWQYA

[11] = molecular target: 5-hydroxytryptamine receptor 5A (Homo sapiens, UniProt P47898); assay: Binding affinity to 5-HT5AR (unknown origin); method in brief: as §1
[12] = molecular target: 5-hydroxytryptamine receptor 6 (Homo sapiens, UniProt P50406); assay: Binding affinity to 5-HT6R (unknown origin); method in brief: as §1
[13] = molecular target: T1, 5-hydroxytryptamine receptor 7
Mus musculus [14] = assay: Effect on wild type mouse assessed as time taken for duration of self grooming at 30 mg/kg, ip after 30 mins under 40 lux lighting (reference value: 43.7 +/- 10.8 sec); assay type: functional; conditions: 0.5 h
Mus musculus [15] = assay: Effect on shank3-/- mouse model of autism spectrum disorder assessed as time taken for duration of self grooming at 30 mg/kg, ip after 30 mins under 40 lux lighting (reference value: 224 +/- 47.4 sec); assay type: functional; conditions: 0.5 h

5-hydroxytryptamine receptor 1E, sequence (P28566 whole entry): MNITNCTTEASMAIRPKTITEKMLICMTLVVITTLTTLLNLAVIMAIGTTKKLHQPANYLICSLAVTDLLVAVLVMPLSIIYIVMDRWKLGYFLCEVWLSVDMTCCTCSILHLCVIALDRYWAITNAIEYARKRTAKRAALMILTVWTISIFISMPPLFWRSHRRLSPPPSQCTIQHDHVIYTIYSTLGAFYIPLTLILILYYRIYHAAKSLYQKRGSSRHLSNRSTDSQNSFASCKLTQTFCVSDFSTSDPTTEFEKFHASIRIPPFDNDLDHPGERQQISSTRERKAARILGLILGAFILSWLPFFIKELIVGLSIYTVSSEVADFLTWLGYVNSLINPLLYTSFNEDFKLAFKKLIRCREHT
5-hydroxytryptamine receptor 2A, sequence (P28223 whole entry): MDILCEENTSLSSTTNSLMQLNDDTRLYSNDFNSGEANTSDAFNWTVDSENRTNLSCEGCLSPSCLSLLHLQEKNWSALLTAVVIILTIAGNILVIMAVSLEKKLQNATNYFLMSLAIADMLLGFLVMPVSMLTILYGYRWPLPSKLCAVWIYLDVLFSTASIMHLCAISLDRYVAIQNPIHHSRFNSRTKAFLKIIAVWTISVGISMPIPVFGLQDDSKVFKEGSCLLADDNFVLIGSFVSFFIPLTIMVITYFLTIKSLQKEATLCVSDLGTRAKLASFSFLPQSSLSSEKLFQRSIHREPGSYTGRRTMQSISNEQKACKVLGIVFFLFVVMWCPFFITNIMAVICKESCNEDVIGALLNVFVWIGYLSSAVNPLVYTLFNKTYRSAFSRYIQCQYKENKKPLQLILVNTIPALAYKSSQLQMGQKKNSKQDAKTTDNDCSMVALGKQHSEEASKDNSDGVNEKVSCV
5-hydroxytryptamine receptor 1B, sequence (P28222 whole entry): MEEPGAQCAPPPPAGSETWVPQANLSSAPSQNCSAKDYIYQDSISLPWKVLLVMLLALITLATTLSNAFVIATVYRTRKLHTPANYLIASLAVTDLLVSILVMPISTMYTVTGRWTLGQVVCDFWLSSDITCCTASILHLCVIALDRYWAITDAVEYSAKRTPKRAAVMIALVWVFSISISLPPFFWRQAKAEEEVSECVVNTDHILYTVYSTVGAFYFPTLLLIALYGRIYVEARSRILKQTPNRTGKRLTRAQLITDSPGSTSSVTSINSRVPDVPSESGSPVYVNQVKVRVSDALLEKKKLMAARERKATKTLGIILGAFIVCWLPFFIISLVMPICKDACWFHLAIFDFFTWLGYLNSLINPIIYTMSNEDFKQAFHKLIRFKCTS
5-hydroxytryptamine receptor 6, sequence (P50406 whole entry): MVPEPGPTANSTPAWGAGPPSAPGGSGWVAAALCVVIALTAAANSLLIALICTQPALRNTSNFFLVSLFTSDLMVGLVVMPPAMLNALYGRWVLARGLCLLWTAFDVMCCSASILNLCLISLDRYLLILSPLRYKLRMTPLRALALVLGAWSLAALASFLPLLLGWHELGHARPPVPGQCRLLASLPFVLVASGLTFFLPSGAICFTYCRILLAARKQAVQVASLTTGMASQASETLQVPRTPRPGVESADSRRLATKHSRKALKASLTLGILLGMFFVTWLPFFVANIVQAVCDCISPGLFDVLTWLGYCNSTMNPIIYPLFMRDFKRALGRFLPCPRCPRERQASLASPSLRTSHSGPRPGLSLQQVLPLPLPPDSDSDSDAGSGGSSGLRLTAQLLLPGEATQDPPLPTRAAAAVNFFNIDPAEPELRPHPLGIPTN
5-hydroxytryptamine receptor 1D, sequence (P28221 whole entry): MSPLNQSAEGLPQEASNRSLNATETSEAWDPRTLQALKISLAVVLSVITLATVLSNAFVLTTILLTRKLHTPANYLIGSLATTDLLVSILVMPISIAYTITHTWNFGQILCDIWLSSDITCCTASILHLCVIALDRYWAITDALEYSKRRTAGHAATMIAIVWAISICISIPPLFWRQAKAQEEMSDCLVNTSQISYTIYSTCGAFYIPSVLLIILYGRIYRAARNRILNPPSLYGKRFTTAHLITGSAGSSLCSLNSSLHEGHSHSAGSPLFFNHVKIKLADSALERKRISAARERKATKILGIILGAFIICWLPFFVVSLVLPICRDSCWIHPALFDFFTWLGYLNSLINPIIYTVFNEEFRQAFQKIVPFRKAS
T1 sequence (P34969 whole entry, the tested form may be a part): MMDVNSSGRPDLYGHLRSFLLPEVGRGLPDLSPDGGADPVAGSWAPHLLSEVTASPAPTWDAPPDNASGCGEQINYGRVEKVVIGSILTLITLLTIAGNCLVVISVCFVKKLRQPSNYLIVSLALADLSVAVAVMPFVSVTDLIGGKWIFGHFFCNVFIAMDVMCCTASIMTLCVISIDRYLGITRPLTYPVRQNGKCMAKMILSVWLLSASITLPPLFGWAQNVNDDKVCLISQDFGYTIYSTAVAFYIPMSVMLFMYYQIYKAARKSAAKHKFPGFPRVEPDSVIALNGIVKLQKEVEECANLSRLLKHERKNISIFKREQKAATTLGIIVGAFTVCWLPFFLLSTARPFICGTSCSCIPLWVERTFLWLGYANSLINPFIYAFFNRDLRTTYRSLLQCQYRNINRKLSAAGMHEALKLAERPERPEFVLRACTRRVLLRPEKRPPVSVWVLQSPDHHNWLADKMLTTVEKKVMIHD
5-hydroxytryptamine receptor 5A, sequence (P47898 whole entry): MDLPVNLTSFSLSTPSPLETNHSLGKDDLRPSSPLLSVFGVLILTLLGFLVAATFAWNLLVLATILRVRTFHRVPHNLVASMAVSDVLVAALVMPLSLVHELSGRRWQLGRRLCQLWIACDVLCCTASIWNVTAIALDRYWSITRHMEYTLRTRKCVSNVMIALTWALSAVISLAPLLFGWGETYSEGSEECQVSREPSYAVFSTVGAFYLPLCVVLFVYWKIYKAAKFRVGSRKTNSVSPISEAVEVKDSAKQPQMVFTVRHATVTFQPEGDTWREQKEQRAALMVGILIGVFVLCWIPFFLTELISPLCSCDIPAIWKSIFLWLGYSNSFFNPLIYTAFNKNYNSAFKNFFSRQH
5-hydroxytryptamine receptor 2B, sequence (P41595 whole entry): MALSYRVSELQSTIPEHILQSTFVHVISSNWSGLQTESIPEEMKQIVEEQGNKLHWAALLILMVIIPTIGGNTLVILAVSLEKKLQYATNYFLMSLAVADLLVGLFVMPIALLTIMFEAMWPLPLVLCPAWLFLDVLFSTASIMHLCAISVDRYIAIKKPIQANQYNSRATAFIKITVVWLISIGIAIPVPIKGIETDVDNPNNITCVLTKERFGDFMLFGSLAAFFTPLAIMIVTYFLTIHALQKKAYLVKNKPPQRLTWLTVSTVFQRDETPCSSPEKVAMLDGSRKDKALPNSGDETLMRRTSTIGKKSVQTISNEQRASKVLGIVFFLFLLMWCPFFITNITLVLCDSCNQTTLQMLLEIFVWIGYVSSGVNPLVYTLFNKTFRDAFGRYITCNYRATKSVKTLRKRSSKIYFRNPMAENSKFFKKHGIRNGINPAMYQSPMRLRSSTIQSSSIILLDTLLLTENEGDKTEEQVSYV

Compound	Ki ([1]; read-out: Ki) [µM]	EC50 ([2]; hek293)	Ki [3] [µM]	Ki [4] [µM]	Ki [5] [µM]	Ki [6] [µM]	Ki [7] [µM]	Ki [8] [µM]	Ki [9] [µM]	Ki [10] [µM]	Ki [11] [µM]	Ki [12] [µM]	EC50 ([2]; read-out: EC50) [µM]	EC50 [13] [µM]	Time (Mus musculus [14]) [s]	Time (Mus musculus [15]) [s]	Ki ([1]; read-out: pKi (converted)) [µM]
CCN(CC)Cc1ccc(Cl)c(-c2ccccc2OC)c1	0.11	Not Active	1.7	> 10	> 10	> 10	> 10	0.067	0.82	> 10	0.23	2	–	–	–	–	–
CNCc1ccc(Cl)c(-c2ccccc2OC)c1	–	–	1.7	1.2	1.2	2.4	0.38	0.013	0.2	> 10	0.42	1.3	0.15	0.46	–	–	–
CCCN(CCC)Cc1ccc(Cl)c(-c2ccccc2OC)c1	> 10	Not Active	0.4	> 10	> 10	> 10	> 10	0.08	2.6	> 10	> 10	> 10	–	–	–	–	–
CC1CCN(CC[C@H]2CCCN2S(=O)(=O)c2cccc(O)c2)CC1	–	–	–	–	–	–	–	–	–	–	–	–	–	–	29.3	181	–
CCN(CC)CCc1ccc(Cl)c(-c2ccccc2OC)c1	0.025	Not Active	0.084	0.16	0.0084	6.7	0.68	0.32	> 10	> 10	2.1	> 10	–	1.9	–	–	–
COc1ccccc1-c1cc(CN(C)C)ccc1Cl	–	–	2.1	0.83	1.3	4.1	0.36	0.011	0.27	1	0.22	0.44	0.48	1.1	–	–	0.02
CCCN(CCC)CCc1ccc(Cl)c(-c2ccccc2OC)c1	0.02	Not Active	0.065	0.16	0.038	> 10	1.2	0.23	> 10	> 10	2.9	> 10	–	1.4	–	–	–
CCCNCCc1ccc(Cl)c(-c2ccccc2OC)c1.Cl	0.0087	Not Active	0.14	0.25	0.041	> 10	0.6	0.17	> 10	> 10	0.24	> 10	–	1	–	–	0.00851
CCNCc1ccc(Cl)c(-c2ccccc2OC)c1	–	–	0.84	0.21	0.22	> 10	0.91	0.019	0.045	> 10	1.8	1.4	–	–	–	–	–
Cc1nn(C)c(C)c1-c1cccc(CCN(C)C)c1	0.0013	–	–	–	–	–	–	–	–	–	–	–	0.021	0.083	–	–	–
COc1ccccc1-c1cc(C2CCNC2)ccc1Cl (stereo not drawn)	–	–	0.096	0.41	0.0034	0.77	0.34	0.05	> 10	0.59	0.97	0.4	–	–	–	–	–
CCCCNCCc1ccc(Cl)c(-c2ccccc2OC)c1.Cl	0.064	Not Active	0.22	0.28	0.11	> 10	0.57	0.13	> 10	> 10	2.4	> 10	–	–	–	–	–
CNCCc1ccc(Cl)c(-c2ccccc2OC)c1	0.0016	–	0.28	0.084	0.0033	0.18	0.17	0.069	> 10	> 10	0.91	0.74	0.071	0.073	–	–	–
COc1ccccc1-c1cc(CCN(C)C)ccc1Cl	0.0025	–	0.28	0.074	0.086	2.2	0.25	0.28	> 10	> 10	0.38	1	0.056	0.084	–	–	–
CCCCNCc1ccc(Cl)c(-c2ccccc2OC)c1	0.052	Not Active	–	> 10	2	> 10	0.28	0.015	0.31	> 10	0.36	0.24	–	–	–	–	–
CCCNCc1ccc(Cl)c(-c2ccccc2OC)c1	–	–	0.42	0.64	0.22	> 10	0.67	0.012	0.2	> 10	0.12	3.5	–	–	–	–	–
COc1ccccc1-c1cc(C2CCN(C)C2)ccc1Cl (stereo not drawn)	–	–	0.2	0.012	0.019	4.1	1.2	0.17	0.92	0.42	1	> 10	–	–	–	–	–
